Experimental data as given in PMC7114156 (Antiviral Research, 2009).
Entries after “also recorded” stand apart in the source; their conditions may differ. Like-named read-outs stand apart in the source and are kept apart here.

What was measured:
MT4 cells [1] = assay: Apoptosis assay; format: cell-based, human; settings: MT4, 20 h exposure
Summary of the method: (§1)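 Apoptosis read as cytoplasmic histone-associated DNA fragments with a Cell Death Detection ELISA kit. Exposure was 20 h for IM9 and MT4 and 40 h for W12 and U937. A405 was read kinetically at 30 °C, and the rate per hour came from linear regression of the linear portion. A Fas-activating antibody was the positive control.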

BJAB = assay: Growth of BJAB, MTS; format: cell-based, human; settings: 72 h
Summary of the method: (§2)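 Cells were plated in 96-well plates in medium holding serial dilutions of test compound, 1 nM to 10 μM, with DMSO ≤1% (v/v) final. Growth was read by MTS after 72 h at 37 °C: 2 h with reagent plus phenazine methosulfate, then A490. K and Imax came from a fit to a modified Hill equation. Vero cells are African Green monkey.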

[2] = Growth of WI38 fibroblasts, MTS; format: cell-based; settings: human
Summary of the method: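 Primary cells were plated in 96-well plates with serial dilutions of test compound, 3 nM to 100 μM, for 72 h at 37 °C. Read-out was CTG for resting B and CD4 T cells and MTS for PBMC, WI38 and HUVEC. Purity was 90–95% for B cells and 97% for CD4 cells. Activated PBMCs were stimulated with phytohemagglutinin plus IL2.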

Molt4 = assay: Growth of Molt4, MTS; format: cell-based, human
Summary of the method: as §2

MT4 cells [3] = assay: Growth of MT4 cell line; format: cell-based, human; settings: for EC50: K ∼ EC50
human keratinocyte (HKC) = assay: Growth of uninfected human keratinocytes; format: cell-based; settings: 4 days
Summary of the method: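 W12-20850 cells were seeded at 7.5 × 10^3 cells/well into 96-well plates containing test compound, 100 to 0.001 μM. Plates were held 4 days at 37 °C, 5% CO2. Growth was read by MTS (A490), and HPV16 DNA was then measured from the same cells. Uninfected human keratinocytes were run in parallel and read by MTS.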

HFF cells = assay: Growth of uninfected HFF cells; format: cell-based, human
[4] = Growth of uninfected HFF cells; format: cell-based, human; settings: human, HFF cells (fibroblasts)
primary cells = assay: Growth of primary cells; format: cell-based, human; settings: at concentrations below 1 μM
HEK293 = assay: Growth of HEK293; format: cell-based, human
Summary of the method: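 Cell lines carrying integrated viral genomes were plated in 96-well plates in medium with test compound. Growth was read by ATP luminescence (CellTiter-Glo) for HEK293 and WI38 VA13, and by MTS reduction (A490 after 2 h at 37 °C) for Namalwa, W12 20861, SiHa, Caski and HeLa. K and Imax came from a fit to a modified Hill equation.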

W12 cells = assay: Apoptosis assay; format: cell-based, human; settings: W12, 40 h exposure
Summary of the method: as §1

## O=C(N[C@@H]1CCCc2c1[nH]c1ccc(Cl)cc21)c1ccccn1 [GSK983, N-[(1R)-6-Chloro-2,3,4,9-tetrahydro-1H-carbazol-1-yl]-2-pyridinecarboxamide]
MT4 cells [1]
  Apoptosis: induced apoptosis
BJAB; B lymphoblast
  Imax, Growth, MTS: 84 ± 1.5%
BJAB; Homo sapiens, read-out: K, growth, MTS
  EC50: 9 ± 0.6 nM
[2]
  CC50 at 72 h: 90000 nM
Molt4; Homo sapiens, MOLT-4, 72 h, read-out: K, growth, MTS
  EC50: 13 ± 1.3 nM
Molt4; Molt4, T lymphoblast, 72 h
  Imax, Growth, MTS: 85 ± 2%
MT4 cells [3]; Homo sapiens, MT4, 72 h, read-out: K, cell line growth, MT4 (HTLV1), CTG, 72 h
  EC50: 8 nM
MT4 cells [3]; MT4 (HTLV1) vs activated CD4 T cell
  Selectivity index: 7600 ± 1000
MT4 cells [3]; read-out: K, cell line growth, MT4 (HTLV1), CTG, 72 h
  EC50: 7.5 ± 0.6 nM
Human keratinocyte (HKC)
  Imax, Growth, MTS: ∼100%
  K, Growth, MTS: 40,000 ± 11,800 nM
HFF cells; HFF, this experiment (Fig. 2), K ∼ CC50
  K, uninfected host cell growth, MTS: 35,500 nM
HFF cells; at concentrations below one micromolar
  Growth of the uninfected HFF, as measured by MTS: not inhibited
[4]
  CC50 at 72 h: 55000 nM
Primary cells
  Inhibition of growth of primary cell types: None of the primary cell types tested was significantly inhibited; also recorded: does not impact the growth
HEK293; HEK293, Adenovirus 5 integrated, 72 h
  Imax, Growth, CTG: 52 ± 2%
HEK293; Homo sapiens, HEK293, 72 h, read-out: K, Growth, CTG
  EC50: 12 ± 2 nM
W12 cells
  Apoptosis: apoptosis did not occur
